Laboratory results reported in ChEMBL document CHEMBL4715801, “Discovery of Mycobacterium tuberculosis InhA Inhibitors by Binding Sites Comparison and Ligands Prediction” (J Med Chem, 2016).

Tests used:
[1] = Inhibition of Mycobacterium tuberculosis InhA assessed as residual enzyme activity by measuring NADH oxidation at 100 uM incubated for 10 mins by spectrophotometry
[2] = Inhibition of Mycobacterium tuberculosis InhA assessed as effect on NADH oxidation incubated for 10 mins by spectrophotometry
[3] = Mixed type inhibition of Mycobacterium tuberculosis InhA assessed as effect on NADH oxidation incubated for 10 mins by spectrophotometry
In short: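 Inhibition type and Ki were taken from the continuous spectrophotometric InhA assay. DD-CoA was the substrate, and its Km was determined alongside.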

Row | Structure (SMILES) | Activity [1] [%] | IC50 [2] [µM] | Ki [3] [µM]
1 | Oc1cc(Cl)ccc1Oc1ccc(Cl)cc1Cl | > 50 | – | –
2 | Cc1c(CN(C)C(=O)/C=C/c2cnc3c(c2)CCC(=O)N3)c2ccccc2n1C | > 50 | – | –
3 | COc1ccc(-c2[nH]c3ccccc3c2CCC(=O)Nc2ncccc2C)cc1 | > 50 | 14 | –
4 | Cc1cc2ncn(Cc3ccc(Cl)c(Cl)c3)c2cc1C | > 50 | 10 | 4
